# Source: ChEMBL document CHEMBL5357047, “The development of thymol-isatin hybrids as broad-spectrum antibacterial agents with potent anti-MRSA activity” (RSC Med Chem, 2024)
# Activity calls are given as the source filed them. The rule behind the calls is not given here.
# Key:
# Staphylococcus aureus [1] = experiment: Anti-biofilm activity against Methicillin-resistant Staphylococcus aureus assessed as reduction in biofilm formation at 1XMIC measured after 48 hrs by crystal violet staining based analysis; assay type: functional
# Outline: (§1)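 Non-adherent cells washed off with water, stained with 0.5% crystal violet 30 min at 25 °C, dye eluted with 95% ethanol, OD 545 nm. Reported as % reduction versus untreated control. Triplicate.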
# [2] = Selectivity index, ratio of IC50 for cytotoxicity against mouse L929 cells to MIC for antibacterial activity against clinically isolated Methicillin-resistant Staphylococcus aureus; assay type: toxicity, cell-based; details: read-out: Selectivity Index
# Staphylococcus aureus [3] = experiment: Anti-biofilm activity against Methicillin-resistant Staphylococcus aureus assessed as cell leakage and irregular surface at 1 to 2X MIC measured after 48 hrs by scanning electron microscopy; assay type: functional, organism-based
# Klebsiella pneumoniae [4] = experiment: Antibacterial activity against clinically isolated Klebsiella pneumoniae RBRJ019 assessed as inhibition of bacterial growth at 50 uM measured after 48 hrs by agar well diffusion method; assay type: functional; details: read-out: IZ
# Staphylococcus aureus [5] = experiment: Bactericidal activity against Methicillin-resistant Staphylococcus aureus assessed as reduction in colony formation units at 1 to 2XMIC measured after 48 hrs by time-kill assay; assay type: functional, organism-based
# Outline: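 Samples taken at 1, 2, 4, 8, 12, 24 and 48 h, diluted in 0.9% saline and plated on Mueller Hinton agar (48 h, 37 °C). CFU counted and log10 CFU mL−1 plotted against time. Triplicate.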
# Enterococcus faecalis = experiment: Antibacterial activity against clinically isolated Enterococcus faecalis RBRJ015 assessed as inhibition of bacterial growth at 50 uM measured after 48 hrs by agar well diffusion method; assay type: functional; details: read-out: IZ
# Staphylococcus aureus [6] = experiment: Anti-biofilm activity against Methicillin-resistant Staphylococcus aureus assessed as interruption in well organized and aggregated biofilm at 1/2 to 2X MIC measured after 48 hrs by scanning electron microscopy; assay type: functional, organism-based
# Staphylococcus aureus [7] = experiment: Bactericidal activity against Methicillin-resistant Staphylococcus aureus ATCC 33591 assessed as inhibition of bacterial growth measured after 48 hrs by agar plate method; assay type: functional
# Outline: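 MBC: aliquots from microdilution wells without colour change subcultured on drug-free Mueller Hinton agar, 48 h at 37 °C aerobically. MBC is the lowest concentration with no visible growth. Triplicate.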
# Staphylococcus aureus [8] = experiment: Antibacterial activity against clinically isolated Methicillin-resistant Staphylococcus aureus assessed as inhibition of bacterial growth measured after 48 hrs by broth microdilution method; assay type: functional
# Staphylococcus aureus [9] = experiment: Anti-biofilm activity against Methicillin-resistant Staphylococcus aureus assessed as mean thickness of biofilm at 1/2XMIC measured after 48 hrs by crystal violet staining based phase contrast microscopy (reference value: 15.03+/-1.63 um); assay type: functional
# Escherichia coli [10] = experiment: Antibacterial activity against clinically isolated Escherichia coli RBRJ013 assessed as inhibition of bacterial growth at 50 uM measured after 48 hrs by agar well diffusion method; assay type: functional; details: read-out: IZ
# [11] = system: Staphylococcus epidermidis; experiment: Antibacterial activity against Staphylococcus epidermidis MTCC 435 assessed as inhibition of bacterial growth measured after 48 hrs by broth microdilution method; assay type: functional
# Staphylococcus aureus [12] = experiment: Anti-biofilm activity against Methicillin-resistant Staphylococcus aureus assessed as mean thickness of biofilm at 1XMIC measured after 48 hrs by crystal violet staining based phase contrast microscopy (reference value: 15.03+/-1.63 um); assay type: functional
# Staphylococcus aureus [13] = experiment: Anti-biofilm activity against Methicillin-resistant Staphylococcus aureus assessed as biofilm volume/area at 1XMIC measured after 48 hrs by crystal violet staining based phase contrast microscopy (reference value: 18.37 +/-1.14 um3/um2); assay type: functional
# Staphylococcus aureus [14] = experiment: Anti-biofilm activity against Methicillin-resistant Staphylococcus aureus assessed as biofilm substrate coverage at 1/2XMIC measured after 48 hrs by crystal violet staining based phase contrast microscopy (reference value: 81.43+/-3.57%); assay type: functional
# Klebsiella pneumoniae [15] = experiment: Antibacterial activity against Klebsiella pneumoniae MTCC 109 assessed as inhibition of bacterial growth at 50 uM measured after 48 hrs by agar well diffusion method; assay type: functional; details: read-out: IZ
# Staphylococcus aureus [16] = experiment: Anti-biofilm activity against Methicillin-resistant Staphylococcus aureus assessed as reduction in biofilm formation at 1/2XMIC measured after 48 hrs by crystal violet staining based analysis; assay type: functional; outline: as §1
# Staphylococcus aureus [17] = experiment: Anti-biofilm activity against Methicillin-resistant Staphylococcus aureus assessed as mean thickness of biofilm at 2XMIC measured after 48 hrs by crystal violet staining based phase contrast microscopy (reference value: 15.03+/-1.63 um); assay type: functional
# Staphylococcus aureus [18] = experiment: Antibacterial activity against clinically isolated Staphylococcus aureus RBRJ010 assessed as inhibition of bacterial growth at 50 uM measured after 48 hrs by agar well diffusion method; assay type: functional; details: read-out: IZ
# Escherichia coli [19] = experiment: Antibacterial activity against clinically isolated Escherichia coli RBRJ005 assessed as inhibition of bacterial growth at 50 uM measured after 48 hrs by agar well diffusion method; assay type: functional; details: read-out: IZ
# Staphylococcus aureus [20] = experiment: Antibacterial activity against Methicillin-resistant Staphylococcus aureus ATCC 33591 assessed as inhibition of bacterial growth measured after 48 hrs by broth microdilution method; assay type: functional
# Staphylococcus aureus [21] = experiment: Antibacterial activity against Methicillin-resistant Staphylococcus aureus ATCC 33591 assessed as inhibition of bacterial growth at 50 uM measured after 48 hrs by agar well diffusion method; assay type: functional; details: read-out: IZ
# Outline: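 Agar well diffusion on Mueller Hinton agar seeded with bacteria at 0.5 McFarland. […] Incubated 48 h at 37 °C aerobically; zone of inhibition diameter (mm) measured. Triplicate.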
# Staphylococcus aureus [22] = experiment: Bactericidal activity against clinically isolated Staphylococcus aureus RBRJ010 assessed as inhibition of bacterial growth measured after 48 hrs by agar plate method; assay type: functional
# Outline: (§2)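 MBC: 10 μL from wells showing no INT colour change after broth microdilution subcultured on drug-free Mueller Hinton agar, 48 h at 37 °C aerobically; lowest concentration with no visible growth taken as MBC (μM). Triplicate.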
# Staphylococcus aureus [23] = experiment: Bactericidal activity against clinically isolated Methicillin-resistant Staphylococcus aureus assessed as inhibition of bacterial growth measured after 48 hrs by agar plate method; assay type: functional
# [24] = system: Staphylococcus epidermidis; experiment: Bactericidal activity against Staphylococcus epidermidis MTCC 435 assessed as inhibition of bacterial growth measured after 48 hrs by agar plate method; assay type: functional; outline: as §2
# Escherichia coli [25] = experiment: Antibacterial activity against Escherichia coli MTCC 119 assessed as inhibition of bacterial growth at 50 uM measured after 48 hrs by agar well diffusion method; assay type: functional; details: read-out: IZ
# [26] = molecular target: T1, 4,4'-diapophytoene synthase (Staphylococcus aureus) (UniProt A9JQL9); experiment: Inhibition of CrtM in Methicillin-resistant Staphylococcus aureus assessed as inhibition of staphyloxanthin production by measuring reduction in 4,4'-diaponeurosporenic acid level at 1/4XMIC measured after 24 hrs by spectroscopic analysis
# T1 sequence (whole entry): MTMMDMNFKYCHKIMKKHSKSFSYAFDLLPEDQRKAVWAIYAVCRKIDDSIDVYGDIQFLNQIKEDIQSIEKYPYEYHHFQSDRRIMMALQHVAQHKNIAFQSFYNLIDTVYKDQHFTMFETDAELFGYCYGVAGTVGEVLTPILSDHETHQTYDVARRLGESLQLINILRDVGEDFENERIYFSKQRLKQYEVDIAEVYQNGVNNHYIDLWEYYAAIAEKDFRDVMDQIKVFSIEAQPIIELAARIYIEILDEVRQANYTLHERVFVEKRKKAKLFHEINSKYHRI
# Outline: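 Cells pelleted, PBS-washed, extracted overnight in methanol at 37 °C. Supernatant absorbance read at 462 nm (staphyloxanthin), 286 nm (4,4′-diapophytoene), 435 nm (4,4′-diaponeurosporene) or 455 nm (4,4′-diaponeurosporenic acid). % inhibition = (control − treated)/control × 100.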
smiles,measurement,setting,value
Cc1ccc(C(C)C)c(OCc2cn(CCCN3C(=O)C(=O)c4ccccc43)nn2)c1,inhibition (INH),Staphylococcus aureus [1],89.63%
same,selectivity ratio,[2],65
same,Activity,Staphylococcus aureus [3],Active
same,zone of inhibition at 50 µM,Klebsiella pneumoniae [4],20.2 mm
same,Activity,Staphylococcus aureus [5],Active
same,zone of inhibition at 50 µM,Enterococcus faecalis,20.2 mm
same,Activity,Staphylococcus aureus [6],Active
same,MBC,Staphylococcus aureus [7],7.8 µM
same,MIC,Staphylococcus aureus [8],1.9 µM
same,Activity,Staphylococcus aureus [9],2.97 um
same,zone of inhibition at 50 µM,Escherichia coli [10],20.3 mm
same,MIC,[11],3.9 µM
same,Activity,Staphylococcus aureus [12],1.11 um
same,Activity,Staphylococcus aureus [13],1.57 um3/um2
same,Activity,Staphylococcus aureus [14],19.12%
same,zone of inhibition at 50 µM,Klebsiella pneumoniae [15],21.4 mm
same,inhibition (INH),Staphylococcus aureus [16],78.43%
same,Activity,Staphylococcus aureus [17],0.16 um
same,zone of inhibition at 50 µM,Staphylococcus aureus [18],27.1 mm
same,zone of inhibition at 50 µM,Escherichia coli [19],19.3 mm
same,MIC,Staphylococcus aureus [20],3.9 µM
same,zone of inhibition at 50 µM,Staphylococcus aureus [21],27.5 mm
same,MBC,Staphylococcus aureus [22],3.9 µM
same,MBC,Staphylococcus aureus [23],3.9 µM
same,MBC,[24],7.8 µM
same,zone of inhibition at 50 µM,Escherichia coli [25],22.1 mm
same,inhibition,[26],86%
